Source: ChEMBL document CHEMBL3784952, “Design, discovery, modelling, synthesis, and biological evaluation of novel and small, low toxicity s-triazine derivatives as HIV-1 non-nucleoside reverse transcriptase inhibitors” (Bioorg Med Chem, 2016)
“And” between values parts separate entries of the source, which are not always exact repeats. Equal entries are not always repeated. The source made the active and inactive calls. The calls are words filed in the database; no cut-off is given here.

How the values were obtained:
[1] = molecular target: Human immunodeficiency virus type 1 reverse transcriptase (Human immunodeficiency virus 1) (UniProt Q72547); experiment: (§1) Inhibition of recombinant HIV1 reverse transcriptase using 234-nt long RNA/18-mer DNA oligonucleotide as template/primer assessed as remaining activity at 200 uM preincubated for 15 mins followed by incubation with template/primer for 40 mins by liquid scintillation counting in presence of alpha[P33]-dCTP relative to control
[2] = molecular target: Human immunodeficiency virus type 1 reverse transcriptase (Human immunodeficiency virus 1) (UniProt Q72547); experiment: as §1, with “50” for “200”
[3] = tested on: Human immunodeficiency virus 1; experiment: Antiviral activity against HIV1 virus-like particles harboring wild type reverse transcriptase infected in human U2OS cells after 24 hrs by Renilla luciferase assay; format: functional, organism-based
Procedure, shortened: (§2)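 U2OS cells seeded 5 × 10^4 per well, infected next day with HIV-1 VLPs carrying wt or mutant RT at MOI 0.01 with polybrene 6 μg/mL plus compound; 1 h at 37 °C, washed, compound-containing media 24 h, then compound-free media 24 h. Lysate Gluc activity (Renilla luciferase reagent) normalised to protein.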

[4] = Cytotoxicity against human U2OS cells assessed as reduction of cell viability after 48 hrs; format: cell-based
Procedure, shortened: (§3)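 Impedance-based real-time viability: U2OS (3.5 × 10^3) or TZM-bl (8.5 × 10^3) cells seeded on electrode plates, compounds in DMSO added 24 h later (final DMSO 0.5%), cell index recorded over a further 48 h. CC50 = concentration lowering cell index by 50% relative to DMSO-only cells.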

[5] = Cytotoxicity against human TZM-bl cells assessed as reduction of cell viability after 48 hrs; format: cell-based; procedure, shortened: as §3
[6] = molecular target: Human immunodeficiency virus type 1 reverse transcriptase (Human immunodeficiency virus 1) (UniProt Q72547); experiment: (§4) Inhibition of HIV1 reverse transcriptase using 234-nt long RNA/18-mer DNA oligonucleotide as template/primer preincubated for 15 mins followed by incubation with template/primer for 40 mins by liquid scintillation counting in presence of alpha[P33]-dCTP
[7] = molecular target: Human immunodeficiency virus type 1 reverse transcriptase (Human immunodeficiency virus 1, UniProt Q72547); experiment: as §4
[8] = tested on: Human immunodeficiency virus 1; experiment: Antiviral activity against HIV1 virion infected in human TZM-bl cells after 48 hrs by firefly luciferase assay; format: functional, organism-based
Procedure, shortened: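 TZM-bl cells (LTR-driven firefly luciferase), 5 × 10^4 per well, infected next day with ACH-2-derived HIV-1 stock (PMA-induced; 30 ng p24 per well) plus compound for 2 h at 37 °C; medium then replaced with compound-containing medium for 48 h.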

[9] = tested on: Human immunodeficiency virus 1; experiment: Antiviral activity against HIV1 virus-like particles harboring reverse transcriptase K103N mutant infected in human U2OS cells after 24 hrs by Renilla luciferase assay; format: functional, organism-based; procedure, shortened: as §2
[10] = tested on: Human immunodeficiency virus 1; experiment: Antiviral activity against HIV1 virus-like particles harboring reverse transcriptase Y181C mutant infected in human U2OS cells after 24 hrs by Renilla luciferase assay; format: functional, organism-based; procedure, shortened: as §2
[11] = tested on: Human immunodeficiency virus 1; experiment: Antiviral activity against HIV1 virus-like particles harboring reverse transcriptase K103N/Y181C double mutant infected in human U2OS cells after 24 hrs by Renilla luciferase assay; format: functional, organism-based; procedure, shortened: as §2
[12] = Selectivity index, ratio of CC50 for human U2OS cells to IC50 for HIV1 virus-like particles infected in U2OS cells; format: functional
[13] = Selectivity index, ratio of CC50 for human TZM-bl cells to IC50 for HIV1 virion […]; format: functional
[14] = tested on: Human immunodeficiency virus 1; experiment: Antiviral activity against HIV1 virus-like particles harboring wild type reverse transcriptase infected in human U2OS cells assessed as remaining viral activity at 50 uM after 24 hrs by Renilla luciferase assay relative to control; format: functional; procedure, shortened: as §2
[15] = tested on: Human immunodeficiency virus 1; experiment: Antiviral activity against HIV1 virus-like particles harboring wild type reverse transcriptase infected in human U2OS cells assessed as remaining viral activity at 5 uM after 24 hrs by Renilla luciferase assay relative to control; format: functional; procedure, shortened: as §2
[16] = (§5) Cytotoxicity against human U2OS cells assessed as cell viability at 50 uM after 48 hrs relative to control; format: cell-based; conditions: U2OS cells, read-out: Activity
Procedure, shortened: (§6)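 U2OS cells seeded at 3.5 × 10^3 on electrode plates; after 24 h compound added at a single concentration (final DMSO 0.5%) and impedance cell index followed for 48 h. Graded against DMSO-treated cells: >50% reduction toxic, 20-50% moderately toxic, ≤20% non-toxic.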

[17] = (§7) Cytotoxicity against human U2OS cells assessed as cell viability at 5 uM after 48 hrs relative to control; format: cell-based; conditions: U2OS cells, read-out: Activity; procedure, shortened: as §6
U2OS [18] = experiment: as §5; format: cell-based; conditions: u2os, 48 h, 50 µM; procedure, shortened: as §6
U2OS [19] = experiment: as §7; format: cell-based; conditions: u2os, 48 h, 5 µM; procedure, shortened: as §6
[20] = tested on: Human immunodeficiency virus 1; experiment: Potency index, ratio of nevirapine IC50 to compound IC50 for HIV1 virus-like particles infected in human U2OS cells; format: functional
[21] = tested on: Human immunodeficiency virus 1; experiment: Selectivity ratio of IC50 for HIV1 virus-like particles harboring reverse transcriptase K103N/Y181C double mutant to IC50 for HIV1 virus-like particles harboring wild type reverse transcriptase; format: functional
[22] = Human immunodeficiency virus 1, U2OS, 24 h, read-out: IC50
[23] = Human immunodeficiency virus 1, TZM-bl, 48 h, read-out: IC50

Compound	Activity [1]	Activity [2]	IC50 [3, 22]	CC50 at 48 h [4]	IC50 ([7]; read-out: IC50)	Activity [14]	viability at 48 h, 50 µM [16]	other results
Cc1ccc(Nc2nc(NCC3CCCO3)nc(Nc3ccc(C)cc3)n2)cc1 (stereo in doubt; 8(n.p)) [listing 1 of 2 here]	53%	59%	–	–	–	–	–	–
Cc1ccc(Nc2nc(N)nc(Nc3ccc(C)cc3)n2)cc1	–	–	2.5 µM	42.2 µM	116 µM	–	–	CC50 at 48 h [5]: 57 µM; inhibition [6]: Dose-dependent effect; IC50 [8, 23]: 5.6 µM; Activity [9]: inactive; Activity [10]: inactive; Activity [11]: inactive; Ratio CC50/IC50 [12]: 17; Ratio CC50/IC50 [13]: 10
Cc1ccc(Nc2nc(COc3ccc(Cl)cc3)nc(=N)[nH]2)cc1	86%	79%	> 50 µM	> 50 µM	> 200 µM	82%	76%	Activity [15]: 125%; viability at 48 h, 5 µM [17]: 93%
Cc1ccc(Nc2nc(NCC3CCCO3)nc(Nc3ccc(C)cc3)n2)cc1 (single isomer, unassigned; isomer 1)	–	–	–	–	–	–	–	IC50 ([3]; u2os, read-out: IC50): 18.2 µM
c1coc(CNc2nc(NCc3ccco3)c3nc(NCc4ccco4)[nH]c3n2)c1	102%	92%	> 50 µM	> 50 µM	> 200 µM	104%	116%	–
Cc1ccnc2c1NC(=O)c1cccnc1N2C1CC1 [NEVIRAPINE]	9%	13.7%	–	> 100 µM	–	–	–	CC50 at 48 h [5]: > 100 µM; Activity [15]: 0.5%; IC50 [8, 23]: 0.026 µM; Activity (U2OS [18]): Non-toxic; Activity (U2OS [19]): Non-toxic
Nc1c(NCCO)cc(Nc2ccccc2)c2c1C(=O)c1ccccc1C2=O	66%	90%	> 5 µM	> 5 µM	> 200 µM	–	42%	Activity [15]: 111%; viability at 48 h, 5 µM [17]: 99%
CNc1nc(Nc2ccc(C)cc2)nc(Nc2ccc(C)cc2)n1	79% and 82%	85% and 86%	> 5 µM	> 5 µM	> 200 µM	–	46%	Activity [15]: 84% and 80%; Activity (U2OS [18]): 40%; viability at 48 h, 5 µM [17]: 96%; Activity (U2OS [19]): 91%
COc1ccc(Nc2nc(Nc3ccc(OC)cc3)nc(NC3CCCC3)n2)cc1	98%	94%	> 5 µM	> 50 µM	> 200 µM	30%	67%	Activity [15]: 94%; viability at 48 h, 5 µM [17]: 87%
Cc1ccccc1Nc1nc(N)nc(CN(C)Cc2ccc(F)cc2)n1	89%	103%	> 50 µM	> 50 µM	> 200 µM	53%	84%	Activity [15]: 151%; viability at 48 h, 5 µM [17]: 96%
Cc1ccc(Nc2nc(NCC3CCCO3)nc(Nc3ccc(C)cc3)n2)cc1 (single isomer, unassigned; isomer 2)	–	–	–	–	–	–	–	IC50 ([3]; u2os, read-out: IC50): 32 µM; CC50 at 48 h [5]: > 50 µM
Cc1ccc(Nc2nc(NCC3CCCO3)nc(Nc3ccc(C)cc3)n2)cc1 (stereo in doubt; 8)	–	–	–	> 50 µM	–	–	–	IC50 ([3]; u2os, read-out: IC50): 16 µM; IC50 [7]: Not Active; IC50 ([8]; tzm-bl): Not Active; Ratio IC50 [20]: 10
Cc1ccc(Nc2nc(N)nc(COC(=O)c3cnc4ccccc4n3)n2)cc1	54%	82%	> 50 µM	> 50 µM	> 200 µM	75%	103%	–
Cc1ccccc1Nc1nc(Cn2ccc(C(F)(F)F)cc2=O)nc(=N)[nH]1	89%	88%	> 50 µM	> 50 µM	> 200 µM	101%	105%	–
Nc1nc(COC(=O)c2c[nH]c3ccccc23)nc(Cc2ccc(F)cc2)n1	87%	86%	> 50 µM	> 50 µM	> 200 µM	118%	101%	–
O=C1NC(=S)N(CCC2=CCCCC2)C(=O)/C1=C\NCCO	78%	92%	> 50 µM	> 50 µM	> 200 µM	54%	98%	–
Cc1ccc(Nc2nc(O)nc(Nc3ccc(C)cc3)n2)cc1	–	–	0.067 µM	> 12.5 µM	55.1 µM	–	–	CC50 at 48 h [5]: > 12.5 µM; IC50 [8, 23]: 0.16 µM; Activity [9]: inactive; Activity [10]: inactive; IC50 ([11]; Human immunodeficiency virus 1, U2OS): 8 µM; Ratio IC50 [21]: >100
CCOC(=O)c1[nH]c2ccc(F)cc2c1NC(=O)NC1CCCCC1	42%	81%	> 50 µM	> 50 µM	> 50 µM	84%	103%	–
Cc1ccc2[nH]c(=O)c(CN(CCCO)C(=S)NC[C@@H]3CCCO3)cc2c1	108%	98%	> 50 µM	> 50 µM	> 200 µM	68%	108%	–
Cc1ccc(Nc2nc(NCC3CCCO3)nc(Nc3ccc(C)cc3)n2)cc1 (stereo in doubt; 8(n.p)) [listing 2 of 2 here]	–	–	–	–	106 µM	5.2%	66%	IC50 ([3]; u2os, read-out: IC50): 0.33 µM; Activity [15]: 20%; viability at 48 h, 5 µM [17]: 90%
Cc1ccc(Nc2nc(NCC3CCCO3)nc(NCC3CCCO3)n2)cc1 (stereo not drawn)	–	–	–	> 50 µM	–	–	–	IC50 ([3]; u2os): Not Active; CC50 at 48 h [5]: > 50 µM
Cc1ccc(Nc2nc(Nc3ccc(C)cc3)nc(Nc3ccc(C)cc3)n2)cc1	–	–	–	> 50 µM	–	–	–	IC50 ([3]; u2os): Not Active; CC50 at 48 h [5]: > 50 µM
Cc1c(CCC(=O)NCC(=O)NCC(=O)O)c(=O)oc2c(C)c(O)ccc12	93%	92%	> 50 µM	> 50 µM	> 200 µM	94%	99%	–
CCCn1c(NCCN(CC)CC)nc2c1c(=O)[nH]c(=O)n2C	103%	89%	> 50 µM	> 50 µM	> 200 µM	128%	101%	–
